# A selection: hits, their analogues and other compounds. The true share with any hit is near 3.5%.
# MrgX1 antagonist – antagonists of human MrgX1 receptor; Q96LB2; MRGX1-HEK293 calcium flux, Fluo-4, BAM8-22 antagonism; active compounds read low; B-score at 10 µM; actives 1.3% (n = 310,000); AID 588676;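 active = calcium-response B-score plate-corrected more than 3 library SD below zero, starting fluorescence within 5 deviations, no agonist response on first addition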;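 note: peak minus trough fluorescence over baseline after final BAM8-22 challenge near maximal dose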
# Target sequence (Q96LB2 whole entry, looked up): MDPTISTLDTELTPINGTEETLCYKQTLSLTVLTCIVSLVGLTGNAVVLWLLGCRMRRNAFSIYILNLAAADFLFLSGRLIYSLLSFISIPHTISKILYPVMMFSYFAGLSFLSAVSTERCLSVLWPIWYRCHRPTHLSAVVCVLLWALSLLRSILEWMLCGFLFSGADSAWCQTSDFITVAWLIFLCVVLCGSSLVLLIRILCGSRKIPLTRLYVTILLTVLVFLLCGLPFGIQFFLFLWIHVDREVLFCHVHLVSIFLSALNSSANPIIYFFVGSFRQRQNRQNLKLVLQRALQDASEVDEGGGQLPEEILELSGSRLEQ
# RGS4 pot – RGS4 potentiation or activation. HEK293 M3R/inducible RGS4, carbachol calcium flux Fluo4; active compounds read low. B-score at 10 µM. actives 0.92% (n = 310,000);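 active = B-score of the integrated calcium signal more than 4 SD below the library mean, with starting fluorescence not abnormally high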;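 note: negative B-score means reduced calcium response which marks RGS4 activation or potentiation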
#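 Material: Inducible-RGS4 HEK293 cells carrying M3 receptor; also added: carbachol at ECmax as muscarinic agonist stimulus; incubation: compound preincubation 20 min at room temperature before agonist; signal: Fluo4-AM (2 µM) calcium-flux fluorescence, kinetic read; measure: integrated calcium ratio converted to B score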
# MrgX1 agonist – activates human MrgX1 receptor signaling; B-score at 10 µM; MrgX1-HEK293 cells, Fluo-4 calcium fluorescence, agonist mode; active compounds read high; actives 0.44% (n = 310,000); Q96LB2; AID 588627;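 active = calcium response B-score plate-corrected fluorescence ratio at least 3 library SD, with starting fluorescence B-score inside 5 SD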
#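 Test system: HEK293 cells stably expressing human MrgX1 receptor; amount: 15,000 cells per well; doses: compound delivered in addition one of three; times: overnight plating before 1 h dye loading; detection: Fluo-4 NW calcium-flux fluorescence, kinetic read; read-out basis: B-scored fluorescence response ratio; controls: positive and negative controls per plate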
# MrgX1 allo act – human MrgX1 positive allosteric modulation, primary screen. AID 588675. actives 0.63% (n = 310,000). Q96LB2. B-score at 10 µM. MrgX1-HEK293, Fluo-4 calcium flux, FDSS; active compounds read high;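 active = plate-corrected calcium response at least 3 library SD above typical, normal starting fluorescence, not activating the receptor alone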;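 note: compound read alongside a low EC10 to EC30 dose of BAM8-22 agonist; peak minus trough fluorescence over baseline measured at the second addition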
# RGS4 block – inhibitors of human RGS4 | P49798 | HEK293 M3R/RGS4 inducible, Fluo-4 calcium flux; active compounds read high; triggered by carbachol at its EC20 | B-score at 10 µM | actives 0.45% (n = 310,000) | AID 463165;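 active = B-score, a plate-corrected calcium signal, over three deviations above library mean, with baseline fluorescence within five deviations of library mean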;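 note: RGS4 expression induced by doxycycline in cells with stable M3 receptor; B-score is computed from the integrated fluorescence ratio over baseline after carbachol; higher B-score means a larger calcium signal and so more RGS4 inhibition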
# Target sequence (P49798 whole entry, looked up): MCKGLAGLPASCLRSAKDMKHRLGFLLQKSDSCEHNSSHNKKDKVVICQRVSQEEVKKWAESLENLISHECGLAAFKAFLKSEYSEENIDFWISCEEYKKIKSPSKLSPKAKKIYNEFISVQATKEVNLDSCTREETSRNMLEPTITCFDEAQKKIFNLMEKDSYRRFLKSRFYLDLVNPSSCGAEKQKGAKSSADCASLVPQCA
# RGS4 block valid – validation of RGS4 inhibitors; shares compounds with RGS4 block; HEK293 M3R/RGS4, carbachol calcium Fluo-4 fluorescence; carbachol added at its EC20; 0 = buffer wells, 100 = carbachol control; calcium response, % at 10 µM; actives 65% (n = 1,700); AID 492999;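 active = duplicate-averaged calcium response above the buffer-only control mean plus 5 SD of those controls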;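 note: integrated fluorescence ratio F max minus min over baseline F0; higher response in RGS4-induced cells means RGS4 inhibition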
# M3R Ca ctr – non-induced cell nonspecific activity of RGS4 inhibitors; actives 20% (n = 1,900); shares compounds with RGS4 block; activity (percent), % at 10 µM; HEK293 M3R non-induced, carbachol calcium Fluo-4; submaximal (EC20) carbachol stimulus; buffer wells 0%, carbachol control wells 100%; call rule not given here;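 note: RGS4 induction absent so cells express M3R without RGS4; higher means more calcium signal and flags a non-specific hit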
# RGS4 inh ctr2 – second counter-screen for RGS4 inhibitors: non-induced cells without carbachol. actives 22% (n = 1,900). AID 493001. HEK293 M3R/RGS4 non-induced, Fluo-4 calcium, no carbachol; normalised: buffer wells 0%, carbachol wells 100%. calcium response (agonist-mode artifact), % at 10 µM. shares compounds with RGS4 block;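 active = duplicate-averaged calcium rise in uninduced cells above buffer wells' mean plus 5 SD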
# * hit, by the source's call; i = inactive; x = not tested or not shown.
SMILES,MrgX1 antagonist,RGS4 pot,MrgX1 agonist,MrgX1 allo act,RGS4 block,RGS4 block valid,M3R Ca ctr,RGS4 inh ctr2
O=C1ON=C(c2cccc([N+](=O)[O-])c2)/C1=C/c1ccc(O)cc1,i,i,i,i,16*,44%*,i,29%*
O=C1NN(c2ccccc2)C(=O)/C1=C\c1coc2ccc(O)cc2c1=O,i,i,27*,i,7.9*,30%*,i,i
Cc1cccc(NC(=O)C2CCCN(C(=O)Nc3ccc(F)cc3)C2)c1 (stereo not drawn),i,i,i,i,i,x,x,x
CC1=NN(c2ccccc2)C(=O)/C1=C/C=C/c1ccccc1,i,i,i,i,i,x,x,x
COc1ccc(Cl)cc1NC(=O)c1cc(-c2ccc(C)cc2O)n[nH]1,i,i,i,i,i,x,i,i
O=C(CCN1CCc2ccccc21)c1ccc2c(c1)OCCO2,i,i,i,i,i,x,x,x
CCn1c2ccccc2c2cc(NC(=O)c3coc(=O)c(Br)c3)ccc21,i,i,i,i,i,x,x,x
COc1ccc(-c2csc(NC(=O)c3ccco3)n2)cc1,i,i,i,i,i,i,i,i
COC(=O)Cn1cc(/C=C(/C#N)C(=O)N2CCOCC2)c2ccccc21,i,i,i,i,i,x,x,x
COc1ccc(S(=O)(=O)N(C)c2ccc(C(=O)N3CCCCC3)cc2)cc1OC,i,i,i,i,i,x,x,x
N#C/C(=C\c1cccc(O)c1)C(=O)N1CCCCC1,i,i,i,i,6.3*,8.0%*,i,9.0%*
O=C(CN1C(=O)S/C(=C/C=C/c2ccccc2)C1=O)Nc1ccc(C(=O)O)cc1,i,i,i,i,4.7*,7.0%*,i,i
Cc1cccc(NC(=O)C(=O)NCCc2c[nH]c3ccccc23)c1C,i,i,i,i,i,x,x,x
CCNc1nc(SCc2ccccc2)nc(N2CCOCC2)n1,i,x,i,i,x,x,x,x
N#CC1(N2CCN(C(=O)c3ccccc3)CC2)CCCCC1,i,i,i,i,i,x,x,x
OCCNc1nc(Nc2ccccc2O)nc(N2CCCC2)n1,i,i,i,i,i,x,x,x
CC1CCC(C(C)C)C(OP(=O)(c2ccccc2)C(O)c2ccncc2)C1 (stereo not drawn),i,i,i,i,i,x,x,x
Cc1ccc(NC(=S)N/N=C/c2c(C)[nH]c3ccccc23)cc1,i,i,i,i,4.9*,6.5%*,i,12%*
O=C(O)CCS(=O)(=O)c1nc(-c2cccs2)cc(C(F)(F)F)n1,i,i,i,i,i,x,x,x
O=C(C1=C(O)C(=O)N(Cc2ccco2)C1c1cccc(Cl)c1)c1ccco1 (stereo not drawn),i,i,i,i,i,i,i,i
Cc1ccc(CNC(=S)NC2CCCCC2)cc1,i,i,i,i,i,x,x,x
O=C(NCCN1CCOCC1)c1ccc2c(c1)N(Cc1ccccc1)C(=O)CS2,i,i,i,i,i,x,x,x
CCOC(=O)/C(=C/c1ccc(OC(=O)c2ccncc2)cc1)C(C)=O,i,i,29*,i,7.6*,28%*,42%*,16%*
Cc1ccc(-c2nn(-c3ccccc3)c3[nH]c(=O)c(CNCc4ccccc4)cc23)cc1,i,i,i,i,7*,19%*,i,18%*
Cc1c(Cl)ccc2c(C(=O)O)cc(-c3ccccc3)nc12,i,i,i,i,5.8*,22%*,40%*,i
SMILES,MrgX1 antagonist,RGS4 pot,MrgX1 agonist,MrgX1 allo act,RGS4 block,RGS4 block valid,M3R Ca ctr,RGS4 inh ctr2
CC(C)C(=O)N1CCN(c2nc(-c3ccc(Cl)cc3)cs2)CC1,i,i,i,i,5.5*,18%*,i,i
CC1(C)Cc2c(c(-c3ccco3)nc3sc4c(NCCCO)ncnc4c23)CO1,i,i,i,i,i,x,x,x
CCOC(=O)/C(C#N)=C/c1cn(CCC(=O)O)nc1-c1ccc(F)cc1,i,i,i,i,i,x,x,x
Cc1nc2c(ncn2-c2ccccc2)c(=O)n1NC(=O)CN1CCN(C)CC1,i,i,i,i,i,x,x,x
COc1ccc(Cl)cc1S(=O)(=O)N1CCCC(C(=O)N2CCOCC2)C1 (stereo not drawn),i,i,i,i,i,i,i,i
CC(=O)C1=C(S(=O)(=O)c2ccc(C)cc2)CS(=O)(=O)C1,x,i,x,x,26*,40%*,i,i
Cc1c(CCOC(=O)C23CC4CC(CC(C)(C4)C2)C3)sc[n+]1CC(=O)c1ccccc1,i,i,i,i,i,x,x,x
CCN(CC)c1nc(N)c2c(N)nc3c(c2c1C#N)CC(c1ccccc1)O3 (stereo not drawn),i,i,i,i,5.3*,18%*,i,i
NC(=O)CC(NC(=O)Cc1ccc(Br)cc1)c1ccc(NC2CCC2)c([N+](=O)[O-])c1 (stereo not drawn),i,i,i,i,i,x,i,i
c1csc(C2Nc3cccc4cccc(c34)N2)c1,i,i,i,i,6.1*,i,i,i
O=C(N/N=C/c1c[nH]c2ccccc12)C1CC1(c1ccccc1)c1ccccc1 (stereo not drawn),i,i,i,i,i,x,x,x
Nc1nc(Nc2ccccc2F)sc1C(=O)c1ccccc1,i,i,i,i,6.5*,28%*,i,i
COc1cccc(/C=C2/C(=O)NN(c3ccc(Br)cc3)C2=O)c1O,i,i,i,i,i,x,x,x
CCOC(=O)[C@@H]1[C@H]2COc3ccccc3[C@H]2N2C(=O)N(c3ccccc3)C(=O)[C@]12C,i,i,i,i,i,i,i,i
O=[N+]([O-])c1ccccc1S(=O)(=O)Nc1ccc(-c2ccc3nncn3n2)cc1,i,i,i,i,i,x,x,x
Oc1ccc(C[C@@H]2CNC(=S)N2CCCCC2CCCCC2)cc1,i,i,i,i,5.3*,18%*,i,i
